Test results as given in ChEMBL document CHEMBL1132569.

Legend:
[1] = target: T1, Muscarinic acetylcholine receptor M4 (Homo sapiens) (UniProt P08173); experiment: Binding affinity at the NMS liganded human muscarinic acetylcholine receptor M4 was estimated as log affinity (log1/M)
T1 sequence (whole entry): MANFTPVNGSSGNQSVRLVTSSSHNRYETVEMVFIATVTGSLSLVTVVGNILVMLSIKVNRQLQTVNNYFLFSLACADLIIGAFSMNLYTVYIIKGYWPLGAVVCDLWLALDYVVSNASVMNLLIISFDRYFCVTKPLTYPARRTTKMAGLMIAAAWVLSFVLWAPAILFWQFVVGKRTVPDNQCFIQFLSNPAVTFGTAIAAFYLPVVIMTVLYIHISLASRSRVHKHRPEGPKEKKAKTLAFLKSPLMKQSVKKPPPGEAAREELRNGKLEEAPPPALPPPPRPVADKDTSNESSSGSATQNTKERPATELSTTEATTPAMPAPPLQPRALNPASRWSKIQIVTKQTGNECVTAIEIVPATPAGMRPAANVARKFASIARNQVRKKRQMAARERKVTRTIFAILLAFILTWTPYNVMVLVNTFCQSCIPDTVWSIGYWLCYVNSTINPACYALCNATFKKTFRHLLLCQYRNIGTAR
How it was run: (§1)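 Equilibrium runs were ≥2 h with 2 × 10⁻⁴ M GTP and 0.1–0.7 nM ³H-NMS. Nonspecific binding was defined with 10⁻⁶ M QNB, and bound ligand was filtered and counted. Log affinities came from semiquantitative plus off-rate, quantitative equilibrium, or nonequilibrium assays, fitted by nonlinear least squares to the allosteric ternary complex model.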

[2] = target: T1, Muscarinic acetylcholine receptor M4 (Homo sapiens); experiment: Binding affinity at the unliganded human muscarinic acetylcholine receptor M4 was estimated as log affinity (log1/M); how it was run: as §1
[3] = target: T1, Muscarinic acetylcholine receptor M4 (Homo sapiens); experiment: Cooperativity with NMS at human muscarinic acetylcholine receptor M4
How it was run: (§2)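 Equilibrium ³H-NMS binding in CHO membranes expressing human m1–m5 receptors was measured with and without ACh, alone and with three agent concentrations. Data were converted to affinity ratios, meaning apparent primary-ligand affinity with agent divided by affinity without it.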

[4] = target: T1, Muscarinic acetylcholine receptor M4 (Homo sapiens); experiment: Cooperativity with acetylcholine at human muscarinic acetylcholine receptor M4; how it was run: as §2
[5] = target: Muscarinic acetylcholine receptor M3 (Homo sapiens) (UniProt P20309); experiment: Cooperativity with NMS at human muscarinic acetylcholine receptor M3; how it was run: as §2
[6] = target: Muscarinic acetylcholine receptor M3 (Homo sapiens) (UniProt P20309); experiment: Cooperativity with acetylcholine at human muscarinic acetylcholine receptor M3; how it was run: as §2
[7] = target: Muscarinic acetylcholine receptor M3 (Homo sapiens) (UniProt P20309); experiment: Binding affinity at the NMS liganded human muscarinic acetylcholine receptor M3 was estimated as log affinity (log1/M); how it was run: as §1
[8] = target: Muscarinic acetylcholine receptor M3 (Homo sapiens) (UniProt P20309); experiment: Binding affinity at the unliganded human muscarinic acetylcholine receptor M3 was estimated as log affinity (log1/M); how it was run: as §1
[9] = target: T2, Muscarinic acetylcholine receptor M5 (Homo sapiens) (UniProt P08912); experiment: Binding affinity at the NMS liganded human muscarinic acetylcholine receptor M5 was estimated as log affinity (log1/M); how it was run: as §1
T2 sequence (whole entry): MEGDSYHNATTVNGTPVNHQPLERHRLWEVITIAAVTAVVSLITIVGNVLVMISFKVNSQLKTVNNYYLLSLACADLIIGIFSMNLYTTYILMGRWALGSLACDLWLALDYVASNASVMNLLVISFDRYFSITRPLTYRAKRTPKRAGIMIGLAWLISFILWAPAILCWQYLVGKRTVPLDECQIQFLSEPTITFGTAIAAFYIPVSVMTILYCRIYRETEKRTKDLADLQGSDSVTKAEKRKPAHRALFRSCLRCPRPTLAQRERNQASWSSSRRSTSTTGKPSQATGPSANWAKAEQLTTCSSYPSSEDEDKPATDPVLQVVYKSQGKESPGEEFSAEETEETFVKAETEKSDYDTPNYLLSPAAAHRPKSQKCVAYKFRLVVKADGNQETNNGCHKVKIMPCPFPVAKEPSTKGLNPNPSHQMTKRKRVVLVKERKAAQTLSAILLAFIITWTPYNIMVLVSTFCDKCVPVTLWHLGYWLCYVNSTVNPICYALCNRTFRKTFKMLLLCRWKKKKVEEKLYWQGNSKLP

[10] = target: T2, Muscarinic acetylcholine receptor M5 (Homo sapiens); experiment: Binding affinity at the unliganded Muscarinic acetylcholine receptor M5 was estimated as log affinity (log1/M); how it was run: as §1
[11] = target: T2, Muscarinic acetylcholine receptor M5 (Homo sapiens); experiment: Cooperativity with NMS at Muscarinic acetylcholine receptor M5; how it was run: as §2
[12] = target: T2, Muscarinic acetylcholine receptor M5 (Homo sapiens); experiment: Cooperativity with acetylcholine at Muscarinic acetylcholine receptor M5; how it was run: as §2
[13] = target: T3, Muscarinic acetylcholine receptor M2 (Homo sapiens) (UniProt P08172); experiment: Binding affinity at the NMS liganded human muscarinic acetylcholine receptor M2 was estimated as log affinity (log1/M); how it was run: as §1
T3 sequence (whole entry): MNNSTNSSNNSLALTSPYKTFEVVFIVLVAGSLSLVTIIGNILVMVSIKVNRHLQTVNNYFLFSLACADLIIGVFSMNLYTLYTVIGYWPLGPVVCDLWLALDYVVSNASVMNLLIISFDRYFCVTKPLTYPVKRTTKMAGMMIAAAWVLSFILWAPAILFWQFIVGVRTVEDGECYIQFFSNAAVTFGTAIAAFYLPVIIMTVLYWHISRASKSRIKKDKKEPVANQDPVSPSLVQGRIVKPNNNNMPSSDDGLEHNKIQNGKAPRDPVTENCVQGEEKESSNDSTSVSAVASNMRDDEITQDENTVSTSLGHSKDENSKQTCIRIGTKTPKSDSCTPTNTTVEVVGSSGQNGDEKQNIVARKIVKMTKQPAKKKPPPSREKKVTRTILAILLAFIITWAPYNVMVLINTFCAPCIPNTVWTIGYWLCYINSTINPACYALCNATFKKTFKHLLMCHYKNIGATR

[14] = target: T3, Muscarinic acetylcholine receptor M2 (Homo sapiens); experiment: Binding affinity at the unliganded human muscarinic acetylcholine receptor M2 was estimated as log affinity (log1/M); how it was run: as §1
[15] = target: T3, Muscarinic acetylcholine receptor M2 (Homo sapiens); experiment: Cooperativity with NMS at human muscarinic acetylcholine receptor M2; how it was run: as §2
[16] = target: T3, Muscarinic acetylcholine receptor M2 (Homo sapiens); experiment: Cooperativity with acetylcholine at human muscarinic acetylcholine receptor M2; how it was run: as §2
[17] = target: T4, Muscarinic acetylcholine receptor M1 (Homo sapiens) (UniProt P11229); experiment: Binding affinity at the NMS liganded human muscarinic acetylcholine receptor M1 was estimated as log affinity (log1/M); how it was run: as §1
T4 sequence (whole entry): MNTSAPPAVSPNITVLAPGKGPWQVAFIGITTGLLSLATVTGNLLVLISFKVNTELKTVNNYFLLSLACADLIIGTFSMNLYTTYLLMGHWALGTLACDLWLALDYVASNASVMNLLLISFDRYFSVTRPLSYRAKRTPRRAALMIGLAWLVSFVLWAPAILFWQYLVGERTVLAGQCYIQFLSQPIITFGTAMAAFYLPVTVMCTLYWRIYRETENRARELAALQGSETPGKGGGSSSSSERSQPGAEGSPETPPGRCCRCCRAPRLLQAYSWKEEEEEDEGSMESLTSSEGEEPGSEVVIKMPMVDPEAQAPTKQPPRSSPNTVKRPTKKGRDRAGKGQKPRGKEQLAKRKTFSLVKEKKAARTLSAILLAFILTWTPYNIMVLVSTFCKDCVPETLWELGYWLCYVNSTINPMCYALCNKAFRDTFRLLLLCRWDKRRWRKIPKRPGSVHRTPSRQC

[18] = target: T4, Muscarinic acetylcholine receptor M1 (Homo sapiens); experiment: Binding affinity at the unliganded human muscarinic acetylcholine receptor M1 was estimated as log affinity (log1/M); how it was run: as §1
[19] = target: T4, Muscarinic acetylcholine receptor M1 (Homo sapiens); experiment: Cooperativity with NMS at human muscarinic acetylcholine receptor M1; how it was run: as §2
[20] = target: T4, Muscarinic acetylcholine receptor M1 (Homo sapiens); experiment: Cooperativity with acetylcholine at human muscarinic acetylcholine receptor M1; how it was run: as §2

Sequence of Muscarinic acetylcholine receptor M3 (Homo sapiens) (P20309 whole entry, looked up): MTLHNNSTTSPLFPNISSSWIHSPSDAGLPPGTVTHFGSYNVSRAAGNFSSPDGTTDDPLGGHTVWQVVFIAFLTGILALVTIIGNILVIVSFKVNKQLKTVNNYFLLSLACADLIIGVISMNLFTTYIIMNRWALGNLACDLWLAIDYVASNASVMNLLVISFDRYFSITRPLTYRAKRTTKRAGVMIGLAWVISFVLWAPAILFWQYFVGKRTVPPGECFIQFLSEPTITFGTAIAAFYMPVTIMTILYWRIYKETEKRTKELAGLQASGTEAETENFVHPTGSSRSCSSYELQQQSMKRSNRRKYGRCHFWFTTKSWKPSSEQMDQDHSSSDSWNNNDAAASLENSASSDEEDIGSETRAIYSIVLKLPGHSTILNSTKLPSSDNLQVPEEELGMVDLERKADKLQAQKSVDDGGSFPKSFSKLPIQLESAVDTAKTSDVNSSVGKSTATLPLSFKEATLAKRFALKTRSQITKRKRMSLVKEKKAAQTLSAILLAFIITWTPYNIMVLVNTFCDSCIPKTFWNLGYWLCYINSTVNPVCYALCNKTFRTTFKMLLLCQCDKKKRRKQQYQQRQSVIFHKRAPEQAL

Compound	Affinity [1]	Affinity [2]	Cooperativity [3]	Cooperativity [4]	Cooperativity [5]	Cooperativity [6]	Affinity [7]	Affinity [8]	Affinity [9]	Affinity [10]	Cooperativity [11]	Cooperativity [12]	Affinity [13]	Affinity [14]	Cooperativity [15]	Cooperativity [16]	Affinity [17]	Affinity [18]	Cooperativity [19]	Cooperativity [20]
COc1cc2c(cc1OC)[C@@]13CC[N+]4(Cc5ccccc5)CC5=CCO[C@H]6CC(=O)N2[C@H]1[C@H]6[C@H]5C[C@@H]34 (stereo not given in full)	4.5	4.5	1.19	0.8	0.8	2	3.8	> 4	3.7	3.7	1.19	0.8	4.8	4.6	> 2	0.8	4.4	< 4.6	0.8	0.8
COc1cc2c(cc1OC)[C@@]13CC[N+]4(C)CC5=CCO[C@H]6CC(=O)N2[C@H]1[C@H]6[C@H]5C[C@@H]34 (stereo not given in full)	4.4	4.3	1.19	0.8	1.19	2	3.6	3.5	2.9	3.3	0.8	< 0.2	4.5	4	> 2	0.8	4	4	1.19	0.8
COc1cc2c(cc1OC)[C@@]13CC[N+]4(N)CC5=CCO[C@H]6CC(=O)N2[C@H]1[C@H]6[C@H]5C[C@@H]34 (stereo not given in full)	4.2	< 4	2	0.8	1.19	> 2	3.9	3.8	3.3	3.6	0.8	0.8	4.2	< 4	2	0.8	3.8	3.8	1.19	0.8
